Activity calls are given as the source filed them.
Key:
Format in all cases: functional, cell-based
U-251 = test: Cytotoxicity against human U251 cells at 20 to 25 uM measured after 48 hrs by SRB assay
Summary of the method: (§1)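 SRB screen in human cancer lines (U-251 glioblastoma, PC-3 prostate, K562 leukemia, HCT-15 colorectal, MCF-7 breast, SKLU-1 lung). 5000−7500 cells per well were preincubated 24 h at 37 °C, 5% CO2, then exposed to compound (20.0 or 25.0 μM) for 48 h. Cells were fixed and stained with sulforhodamine B, and absorbance was read at 515 nm.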

PC-3 = test: Cytotoxicity against human PC3 cells at 20 to 25 uM measured after 48 hrs by SRB assay; summary of the method: as §1
K562 = test: Cytotoxicity against human K562 cells at 20 to 25 uM measured after 48 hrs by SRB assay; summary of the method: as §1
HCT-15 = test: Cytotoxicity against human HCT15 cells at 20 to 25 uM measured after 48 hrs by SRB assay; summary of the method: as §1
MCF7 = test: Cytotoxicity against human MCF7 cells at 20 to 25 uM measured after 48 hrs by SRB assay; summary of the method: as §1
SK-LU-1 = test: Cytotoxicity against human SKLU1 cells at 20 to 25 uM measured after 48 hrs by SRB assay; summary of the method: as §1

Measured: Activity

COc1ccc(-c2cc(=O)c3c(O)c(OC)c(OC)cc3o2)cc1O
inactive: all assays above

C[C@@H]1[C@H]2C[C@@]34COC(=O)[C@H]3CC=C[C@H]4[C@@]13C[C@H](c1ccoc1)O[C@H]3O2
inactive: all assays above

C[C@@]12C[C@@]3(c4ccoc4)O[C@@]14CCC=C1C(=O)OC[C@]14CC[C@]2(C)O3
inactive: all assays above

C[C@@H]1[C@H]2C[C@@]34COC(=O)[C@H]3CC=C[C@H]4[C@@]13C[C@H](C1=CC(O)OC1=O)O[C@H]3O2 (stereo not given in full)
inactive: all assays above

C[C@@H]1[C@H]2C[C@@]34COC(=O)[C@@H]3CC=C[C@H]4[C@@]13C[C@H](C1=CC(=O)OC1O)O[C@H]3O2 (stereo not given in full)
inactive: all assays above

COC1C=C([C@H]2C[C@]34[C@@H](O2)O[C@H](C[C@@]25COC(=O)[C@@H]2CC=C[C@H]53)[C@H]4C)C(=O)O1 (mixture of isomers)
inactive: all assays above

C[C@@H]1[C@H]2C[C@@]34COC(=O)[C@@H]3CC=C[C@H]4[C@@]13C[C@H](C1=CC(O)OC1=O)O[C@H]3O2 (stereo not given in full)
inactive: all assays above

C[C@@H]1[C@H]2C[C@@]34COC(=O)[C@H]3CC=C[C@H]4[C@@]13C[C@H](C1=CC(=O)OC1O)O[C@H]3O2 (stereo not given in full)
inactive: all assays above

C[C@@H]1[C@H]2C[C@@]34COC(=O)[C@@H]3CC=C[C@H]4[C@@]13C[C@H](c1ccoc1)O[C@H]3O2
inactive: all assays above

C[C@@H]1[C@@H](C)O[C@@H]2O[C@@H](c3ccoc3)C[C@@]21c1cccc2c1COC2=O
inactive: all assays above

Reference: ChEMBL document CHEMBL4041471, “neo-Clerodane Diterpenoids and Other Constituents of Salvia filipes” (J Nat Prod, 2016)
